# Results as given in ChEMBL document CHEMBL4334460, “Madecassic Acid Derivatives as Potential Anticancer Agents: Synthesis and Cytotoxic Evaluation” (2019).
# Active and inactive are the calls of the source. No cut-off for these calls is given here.
# What was measured:
# CCRF-CEM [1] = assay: Antiproliferative activity against human CCRF-CEM cells assessed as cell growth at 10 uM after 48 hrs by sulforhodamine B assay relative to control; type: functional; details: pooled result: one value given for 60 cell lines, strains, targets or settings, read-out: Activity
# Summary of the method: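 NCI-60 one-dose screen: cells exposed to test compound at a single 10 μM concentration, viability after 48 h read by sulforhodamine B staining; value is growth percent versus negative control, with a time-zero cell control used to determine total cell growth.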
# CCRF-CEM [2] = assay: Antiproliferative activity against human CCRF-CEM cells assessed as growth inhibition after 48 hrs by sulforhodamine B assay; type: functional; details: pooled result: one value given for 58 cell lines, strains, targets or settings
# HCT-15 = assay: Antiproliferative activity against human HCT15 cells assessed as growth inhibition after 48 hrs by sulforhodamine B assay; type: functional; details: HCT-15, 48 h
# UO-31 = assay: Antiproliferative activity against human UO31 cells assessed as growth inhibition after 48 hrs by sulforhodamine B assay; type: functional; details: UO-31, 48 h
# Summary of the method: (§1)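 NCI-60 five-dose follow-up, run only when the one-dose screen indicated activity. Doses 100 μM down to 0.01 μM in log steps (0.01, 0.1, 1, 10, 100 μM). 48 h incubation with sulforhodamine B read-out. A time-zero cell control allowed calculation of GI50 from % growth vs concentration dose–response curves.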
# COLO 205 [3] = assay: Induction of cell cycle arrest in human COLO205 cells assessed as increase in accumulation of cells at G2/M phase at 2 uM after 24 hrs by PI/RNase staining based flow cytometry (reference value: 18.6%); type: functional
# Summary of the method: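 Positive-control arm of the COLO 205 cell-cycle assay: nocodazole 2 μM for 24 h. Culture conditions as above (RPMI, 10% FBS, 37 °C, 5% CO2). Ethanol-fixed cells stained with PI/RNase 40 min at 37 °C and analysed by imaging cytometry for phase distribution. Three independent experiments.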
# COLO 205 [4] = assay: Antiproliferative activity against human COLO205 cells assessed as growth inhibition after 48 hrs by sulforhodamine B assay; type: functional; details: COLO 205, 48 h
# SK-MEL-5 = assay: Antiproliferative activity against human SK-MEL-5 cells assessed as growth inhibition after 48 hrs by sulforhodamine B assay; type: functional; details: SK-MEL-5, 48 h
# UACC-257 [5] = assay: Antiproliferative activity against human UACC257 cells assessed as growth inhibition after 48 hrs by sulforhodamine B assay; type: functional; details: UACC-257, 48 h; summary of the method: as §1
# [6] = Selectivity ratio of GI50 for human NCI-H226 cells to GI50 for human NCI-H460 cells; type: functional
# [7] = Selectivity ratio of GI50 for human Hs 578T cells to GI50 for human MCF7 cells; type: functional
# [8] = Selectivity ratio of GI50 for human Hs 578T cells to GI50 for human T47D cells; type: functional
# [9] = Selectivity ratio of GI50 for human Hs 578T cells to GI50 for human MDA-MB-468 cells; type: functional
# [10] = Selectivity ratio of GI50 for human NCI-H226 cells to GI50 for human NCI-H23 cells; type: functional
# [11] = Selectivity ratio of GI50 for human OVCAR5 cells to GI50 for human OVCAR4 cells; type: functional
# [12] = Selectivity ratio of GI50 for human RXF 393 cells to GI50 for human CAKi1 cells; type: functional
# UACC-257 [13] = assay: Antiproliferative activity against human UACC257 cells assessed as reduction in cell viability after 48 hrs by SRB assay; type: functional; details: UACC-257, 48 h, read-out: LC50 (the source's name)
# Summary of the method: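 NCI-60 five-dose testing at 100, 10, 1, 0.1 and 0.01 μM (log dilutions). After 48 h incubation, viability was read by sulforhodamine B staining. A time-zero cell control gave total growth per cell line. GI50, TGI and LC50 were calculated from % growth versus concentration curves.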
# COLO 205 [14] = assay: Induction of cell cycle arrest in human COLO205 cells assessed as cell population at G0/G1 phase at 10 uM after 48 hrs by PI/RNase staining based flow cytometry (reference value: 63.8%); type: functional
# Summary of the method: (§2)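 COLO 205 cells grown at 37 °C, 5% CO2 in RPMI with 10% FBS and penicillin/streptomycin. Treated 48 h with 10 or 20 μM compound or DMSO vehicle. Cells trypsinized, fixed in ethanol 15 min on ice, stained with PI/RNase solution 40 min at 37 °C, then analysed by imaging cytometry. % cells per phase given as mean ± SD of three independent experiments.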
# COLO 205 [15] = assay: Induction of cell cycle arrest in human COLO205 cells assessed as cell population at S phase at 10 uM after 48 hrs by PI/RNase staining based flow cytometry (reference value: 16.3%); type: functional; summary of the method: as §2
# COLO 205 [16] = assay: Induction of cell cycle arrest in human COLO205 cells assessed as cell population at G2/M phase at 10 uM after 48 hrs by PI/RNase staining based flow cytometry (reference value: 18.6%); type: functional; summary of the method: as §2
# COLO 205 [17] = assay: Induction of cell cycle arrest in human COLO205 cells assessed as cell population at G0/G1 phase at 20 uM after 48 hrs by PI/RNase staining based flow cytometry (reference value: 63.8%); type: functional; summary of the method: as §2
# COLO 205 [18] = assay: Induction of cell cycle arrest in human COLO205 cells assessed as cell population at S phase at 20 uM after 48 hrs by PI/RNase staining based flow cytometry (reference value: 16.3%); type: functional; summary of the method: as §2
# COLO 205 [19] = assay: Induction of cell cycle arrest in human COLO205 cells assessed as cell population at G2/M phase at 20 uM after 48 hrs by PI/RNase staining based flow cytometry (reference value: 18.6%); type: functional; summary of the method: as §2
# COLO 205 [20] = assay: Induction of mitochondrial dysfunction in human COLO205 cells assessed as reduction in mitochondrial membrane potential by measuring shift in red to green fluorescence after 48 hrs by JC-1 staining based inverted microscopic analysis; type: functional, cell-based
# Summary of the method: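 COLO 205 cells (5 × 10^5) grown on coverslips overnight, then treated 48 h with 10 or 20 μM compound or DMSO. Fresh medium with 4 μg/mL JC-1 added for 30 min at 37 °C. Cells washed twice and imaged immediately by inverted fluorescence microscopy (40× objective) at room temperature, scoring red aggregate vs green monomer fluorescence.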
SMILES,GI50 (CCRF-CEM [2]),GI50 (HCT-15),growth at 10 µM (CCRF-CEM [1]),GI50 (UO-31),other results
C[C@H]1[C@H](C)CC[C@]2(C(=O)O)CC[C@]3(C)C(=CC[C@@H]4[C@@]5(C)C[C@@H](O)[C@H](O)[C@@](C)(CO)[C@@H]5[C@H](O)C[C@]43C)[C@H]12 [MADECASSIC ACID],–,–,99.2%,–,–
COC(=O)[C@]12CC[C@@H](C)[C@H](C)[C@H]1C1=CC[C@@H]3[C@@]4(C)C[C@@H](OC(=O)/C=C/c5ccccc5)[C@H](O)[C@@](C)(CO)[C@@H]4[C@H](O)C[C@@]3(C)[C@]1(C)CC2,2.4 µM,2.4 µM,-4.8%,2.4 µM,–
COC(=O)[C@]12CC[C@@H](C)[C@H](C)[C@H]1C1=CC[C@@H]3[C@@]4(C)C[C@@H](OC(C)=O)[C@H](OC(C)=O)[C@@](C)(COC(C)=O)[C@@H]4[C@H](O)C[C@@]3(C)[C@]1(C)CC2,1.7 µM,1.7 µM,8%,1.7 µM,–
COC(=O)Nc1nc2cc(C(=O)c3cccs3)ccc2[nH]1,–,–,–,–,Activity (COLO 205 [3]): Active
COC(=O)[C@]12CC[C@@H](C)[C@H](C)[C@H]1C1=CC[C@@H]3[C@@]4(C)C/C(=N\O)[C@H](O)[C@@]5(C)COC(=C45)C[C@@]3(C)[C@]1(C)CC2,6.6 µM,6.6 µM,-76.9%,6.6 µM,–
COC(=O)[C@]12CC[C@@H](C)[C@H](C)[C@H]1C1=CC[C@@H]3[C@@]4(C)C[C@@H](OC(C)=O)[C@H](O)[C@@](C)(CO)[C@@H]4[C@H](O)C[C@@]3(C)[C@]1(C)CC2,11 µM,11 µM,-79.2%,11 µM,–
COC(=O)[C@]12CC[C@@H](C)[C@H](C)[C@H]1C1=CC[C@@H]3[C@@]4(C)C=C(O)C(=O)C(C)=C4C(=O)C[C@@]3(C)[C@]1(C)CC2,–,–,67.8%,–,–
COC(=O)[C@]12CC[C@@H](C)[C@H](C)[C@H]1C1=CC[C@@H]3[C@@]4(C)CC(=O)[C@H](O)[C@@]5(C)COC(=C45)C[C@@]3(C)[C@]1(C)CC2,18.2 µM,18.2 µM,-62.9%,18.2 µM,–
COC(=O)[C@]12CC[C@@H](C)[C@H](C)[C@H]1C1=CC[C@@H]3[C@@]4(C)C[C@@H](O)[C@H](O)[C@@]5(C)COC(=C45)C[C@@]3(C)[C@]1(C)CC2,–,–,85.8%,–,–
COC(=O)[C@]12CC[C@@H](C)[C@H](C)[C@H]1C1=CC(=O)[C@@H]3[C@@]4(C)C[C@@H](O)[C@H](O)[C@@]5(C)COC(=C45)C[C@@]3(C)[C@]1(C)CC2,–,–,51.5%,–,–
COC(=O)[C@]12CC[C@@H](C)[C@H](C)[C@H]1C1=CC[C@@H]3[C@@]4(C)CC(=O)[C@H](OC(=O)c5ccco5)[C@@]5(C)COC(=C45)C[C@@]3(C)[C@]1(C)CC2,2.3 µM,0.5 µM,27.2%,1.7 µM,TGI (COLO 205 [4]): 3 µM; TGI (SK-MEL-5): 2.6 µM; TGI (UACC-257 [5]): 3 µM; RatioGI50 [6]: >100; RatioGI50 [7]: >100; RatioGI50 [8]: >100; RatioGI50 [9]: >100; RatioGI50 [10]: >50; RatioGI50 [11]: >50; RatioGI50 [12]: >50; CC50 (UACC-257 [13]): 50.1 µM; Activity (COLO 205 [14]): 88.4%; Activity (COLO 205 [15]): 3.8%; Activity (COLO 205 [16]): 6.6%; Activity (COLO 205 [17]): 89.1%; Activity (COLO 205 [18]): 3.3%; Activity (COLO 205 [19]): 6.2%; Activity (COLO 205 [20]): Dose-dependent effect
COC(=O)[C@]12CC[C@@H](C)[C@H](C)[C@H]1C1=CC(=O)[C@@H]3[C@@]4(C)C[C@@H](OC(C)=O)[C@H](OC(C)=O)[C@@](C)(COC(C)=O)[C@@H]4C(=O)C[C@@]3(C)[C@]1(C)CC2,–,–,45.8%,–,–
COC(=O)[C@]12CC[C@@H](C)[C@H](C)[C@H]1C1=CC[C@@H]3[C@@]4(C)C[C@@H](O)[C@H](O)[C@@](C)(CO)[C@@H]4[C@H](O)C[C@@]3(C)[C@]1(C)CC2,12.9 µM,12.9 µM,-54.1%,12.9 µM,–
COC(=O)[C@]12CC[C@@H](C)[C@H](C)[C@H]1C1=CC[C@@H]3[C@@]4(C)CC(=O)[C@H](OC(=O)/C=C/c5ccccc5)[C@@]5(C)COC(=C45)C[C@@]3(C)[C@]1(C)CC2,–,–,78.2%,–,–

# Further lines, with some results ahead:
GI50 (CCRF-CEM [2]),GI50 (HCT-15),SMILES,growth at 10 µM (CCRF-CEM [1]),GI50 (UO-31),other results
8.9 µM,8.9 µM,COC(=O)[C@]12CC[C@@H](C)[C@H](C)[C@H]1C1=CC[C@@H]3[C@@]4(C)C=C(O)C(=O)[C@@]5(C)COC(=C54)C[C@@]3(C)[C@]1(C)CC2,-58.9%,8.9 µM,–
10 µM,10 µM,COC(=O)[C@]12CC[C@@H](C)[C@H](C)[C@H]1C1=CC[C@@H]3[C@@]4(C)CC(=O)[C@H](O)[C@@](C)(CO)[C@@H]4C(=O)C[C@@]3(C)[C@]1(C)CC2,-22.4%,10 µM,–
17 µM,17 µM,COC(=O)[C@]12CC[C@@H](C)[C@H](C)[C@H]1C1=CC[C@@H]3[C@@]4(C)C[C@@H](O)[C@H](O)[C@@](C)(CO)C4=CC[C@@]3(C)[C@]1(C)CC2,-55.4%,17 µM,–
4.9 µM,4.9 µM,COC(=O)[C@]12CC[C@@H](C)[C@H](C)[C@H]1C1=CC[C@@H]3[C@@](C)(CC#N)C4=C(C[C@@]3(C)[C@]1(C)CC2)OC[C@]4(C)C=O,-18.1%,4.9 µM,–
2.3 µM,2.3 µM,COC(=O)[C@]12CC[C@@H](C)[C@H](C)[C@H]1C1=CC[C@@H]3[C@@]4(C)C[C@@H](OC(=O)c5ccco5)[C@H](O)[C@@](C)(CO)[C@@H]4[C@H](O)C[C@@]3(C)[C@]1(C)CC2,-83%,2.3 µM,–
12 µM,12 µM,COC(=O)[C@]12CC[C@@H](C)[C@H](C)[C@H]1C1=CC[C@@H]3[C@@]4(C)C=C(O)C(=O)C(C)=C4CC[C@@]3(C)[C@]1(C)CC2,31.7%,12 µM,–
